NR2E3 ag-1 – agonists of human NR2E3 nuclear receptor. inhibition of corepressor binding, % at 3.98 µM. actives 0.35% (n = 360,000). AID 602229. CHO-S Gal4-NCOR/VP16-NR2E3 two-hybrid, luciferase;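 active = inhibition above the mean of all tested compounds plus 3 SD, cut at about 70% in these data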;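 also: 0% = DMSO with NR2E3 transfected cells and 100% = cells lacking NR2E3 construct; higher means lower luciferase signal from less NR2E3 corepressor binding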
Target sequence (Q9Y5X4 whole entry, looked up, the tested form may be a part): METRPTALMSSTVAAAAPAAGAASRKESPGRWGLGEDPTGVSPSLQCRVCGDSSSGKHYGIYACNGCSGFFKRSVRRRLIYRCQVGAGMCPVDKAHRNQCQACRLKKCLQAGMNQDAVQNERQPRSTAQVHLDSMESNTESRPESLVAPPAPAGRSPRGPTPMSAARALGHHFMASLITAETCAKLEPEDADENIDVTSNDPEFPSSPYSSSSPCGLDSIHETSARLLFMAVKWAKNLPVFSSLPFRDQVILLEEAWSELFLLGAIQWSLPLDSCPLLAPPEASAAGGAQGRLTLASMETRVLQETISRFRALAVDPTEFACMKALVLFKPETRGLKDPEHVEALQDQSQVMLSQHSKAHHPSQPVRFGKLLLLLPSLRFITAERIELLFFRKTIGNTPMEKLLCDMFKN
ADAM10 inh – inhibits human ADAM10. O14672. inhibition, % at 7 µM. recombinant ADAM10, EDANS/DABCYL FRET peptide cleavage, 3 h. actives 0.62% (n = 370,000);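 active = inhibition above a per-campaign cutoff equal to the mean of compounds falling between control-based bounds plus 3 SD, cut at about 20% in these data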;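 also: 0% = DMSO wells while the 100% control is not disclosed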
GASC-1 inh – inhibitors of human GASC-1 (JMJD2C) demethylase | Q9H3R0 | AID 2099 | inhibition, % at 2.35 µM | GST-JMJD2C(1-420) H3K9me3 demethylation, DELFIA europium | actives 0.069% (n = 330,000);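 active = more than half of a compound's replicate wells show inhibition beyond 50%, single wells judged on their own value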;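 also: signal counts dimethyl H3K9 product captured on neutravidin plate; 0% = median of DMSO wells and 100% = 0.3 times that DMSO median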
ADAM17 inh – inhibits human ADAM17; P78536; recombinant ADAM17, EDANS/DABCYL FRET peptide cleavage; inhibition, % at 6.95 µM; actives 0.83% (n = 370,000); AID 720648;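 active = inhibition above the mean of compounds lying between control limits plus 3 SD, set per campaign, cut at about 8.5% in these data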;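 also: 0% = DMSO-only wells as the low control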
NR2E3 ag-2 – activates human photoreceptor nuclear receptor NR2E3; Q9Y5X4; GST-NR2E3/biotin-RetCOR TR-FRET, 1536-well; inhibition of corepressor binding, % at 4.78 µM; actives 0.12% (n = 320,000);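 active = percent inhibition above the cutoff of mean plus 3 SD of all tested compounds, set per screening campaign, cut at about 20% in these data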;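 also: 0% = DMSO wells and 100% = biotin wells as full block of FRET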
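Format: 1536-well format; test system: GST-NR2E3 and biotin-RetCOR proteins; read-out basis: percent inhibition of TR-FRET ratio; timing: 5 h incubation at 4 °C; detection: time-resolved FRET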
KLK7 zymogen act – activates the human kallikrein-7 zymogen. P49862. purified proKLK7, EDANS-DABCYL substrate fluorescence; 100% is mature enzyme control, 0% vehicle. activation, % at 7 µM. actives 0.9% (n = 370,000). AID 652039;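 active = activation above the mean of all tested compounds plus 3 SD, computed per campaign excluding outliers beyond control limits, cut at about 13% in these data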
Target sequence (P49862 whole entry, looked up): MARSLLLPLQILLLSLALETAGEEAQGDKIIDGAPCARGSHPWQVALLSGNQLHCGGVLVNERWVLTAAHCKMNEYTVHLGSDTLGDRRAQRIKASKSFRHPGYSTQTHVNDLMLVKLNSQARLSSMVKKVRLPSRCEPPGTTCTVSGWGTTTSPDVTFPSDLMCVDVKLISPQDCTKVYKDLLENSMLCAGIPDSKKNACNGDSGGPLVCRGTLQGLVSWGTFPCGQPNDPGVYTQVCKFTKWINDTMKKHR
ADAM10 confirm – human ADAM10 inhibition, confirmation; shares compounds with ADAM10 inh; ADAM10 QFRET peptide cleavage, EDANS fluorescence; inhibition, % at 6.95 µM; actives 1% (n = 2,100); AID 743208;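 active = inhibition above about 20% chosen separately for each screening run, limit read from the data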;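 also: 0% = DMSO wells and 100% = marimastat wells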
ADAM17 counter – ADAM17 inhibition, counter-screen for ADAM10 exosite hits; shares compounds with ADAM10 inh; ADAM17 QFRET peptide cleavage, EDANS fluorescence; inhibition, % at 6.95 µM; actives 0.5% (n = 2,100);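 active = mean triplicate inhibition above the solvent-only control wells' mean plus 3 SD, cut at about 12% in these data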;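 also: 0% = DMSO wells and 100% = marimastat wells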
ADAM10 ctr – inhibits human ADAM10 in ADAM17 exosite counter-screen | AID 743256 | shares compounds with ADAM17 inh | actives 47% (n = 2,900) | inhibition, % at 6.95 µM | recombinant ADAM10, EDANS/DABCYL FRET peptide cleavage, 3 h;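 active = mean inhibition over the triplicate runs exceeds the activity threshold set in the earlier primary screen, cut at about 20% in these data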;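 also: 0% = DMSO wells and 100% = marimastat wells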
ADAM17 confirm – confirmation of inhibitors of human ADAM17; shares compounds with ADAM17 inh; recombinant ADAM17, EDANS/DABCYL QFRET peptide cleavage; inhibition, % at 6.95 µM; actives 65% (n = 2,900); AID 743257;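 active = mean inhibition across replicates above the hit cutoff set in the primary screen, cut at about 8.5% in these data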;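 also: 0% = DMSO wells and 100% = marimastat wells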
Starred values were filed as active, the others as inactive; i = inactive; / = no result given. The list is not random: actives were taken first. Their share in the collection is about 2.5%.

SMILES	NR2E3 ag-1	ADAM10 inh	GASC-1 inh	ADAM17 inh	NR2E3 ag-2	KLK7 zymogen act	ADAM10 confirm	ADAM17 counter	ADAM10 ctr	ADAM17 confirm
COc1ccc(S(=O)(=O)Nc2cc3c4c(oc3c3ccccc23)CC(C)(C)CC4=O)cc1	-67	26*	-129	9.1*	-5	1	11	2	21*	11*
CCOC(=O)c1c(NC(=O)CN2C(=O)NC(C)(c3ccc(OC(F)F)cc3)C2=O)sc(C)c1C (stereo not drawn)	20	22*	6	11*	-2	0	19	6	34*	20*
CC(C)(C)c1ccc(OCCC(=O)Nc2cccc(S(=O)(=O)N3CCOCC3)c2)cc1	-6	32*	5	15*	1	0	5	4	32*	19*
C=CC[C@@H](CC(=O)N(CCO)Cc1ccccc1)C(=O)NC[C@H](OC(=O)[C@@H](CC=C)Cc1ccc(F)cc1)c1ccccc1	42	26*	-4	13*	/	1	7	2	34*	19*
COc1ccc(NC(=O)CSc2nc3ccsc3c(=O)n2CCCCCC(=O)O)cc1	10	2	-3	-1	-2	0	/	/	/	/
CN(CC(=O)Nc1ccc(Cl)c(C(F)(F)F)c1)C(=O)CC1Sc2ccccc2NC1=O (stereo not drawn)	18	33*	61	14*	1	0	1	0	26*	13*
Cc1ccc(N(CC(=O)NCCc2ccc(F)cc2)S(=O)(=O)c2ccc(Cl)c([N+](=O)[O-])c2)c(C)c1	15	26*	0	12*	-1	1	11	2	29*	15*
CCCc1ccc(-c2cc(NC(=O)CSc3n[nH]c(N)n3)n(-c3ccccc3)n2)cc1	-102	29*	17	9.8*	3	-1	4	2	29*	12*
N#CCCN(Cc1ccccc1)C(C(=O)NC1CCCCC1)c1cc2ccccc2o1 (stereo not drawn)	-27	10	/	7	/	0	/	/	/	/
O=S(=O)(c1cccc2ccccc12)N1CCCCC1	-17	1	7	2	/	0	/	/	/	/
CCn1cc([N+](=O)[O-])c(C(=O)N2N=C(c3cccc4ccccc34)CC2c2ccccc2O)n1 (stereo not drawn)	-4	23*	-3	9.3*	3	-1	7	2	29*	17*
CC(=O)c1ccc(N2CCN(c3ccccc3O)CC2)c([N+](=O)[O-])c1	35	8	20	2	2	0	/	/	/	/
C[C@@H]1CN([C@H](C)CO)C(=O)Cc2cc(NS(=O)(=O)c3ccc(F)cc3)ccc2O[C@H]1CN(C)Cc1ccc(C(=O)O)cc1	26	-12	/	-5	/	0	/	/	/	/
C=C(C(=O)c1ccccc1)C(C)CC(=O)c1ccccc1 (stereo not drawn)	-2	-1	5	2	0	0	/	/	/	/
O=C(Nc1ccc(N2CCCCC2)cc1)c1ccccc1	-152	0	7	-3	0	0	/	/	/	/
Cc1ccc(NC(=O)COC(=O)C2(c3ccc(Cl)cc3)CCCC2)cc1	27	32*	-4	11*	-3	0	9	4	31*	14*
C[C@@]12C(=O)N(c3cccc(F)c3)C(=O)N1[C@@H]1c3ccccc3OC[C@@H]1[C@H]2c1ccccc1	-13	23*	1	11*	/	0	5	2	5	7
COC(=O)Nc1ccc(S(=O)(=O)N2CCC(Cc3ccccc3)CC2)cc1	33	20*	4	11*	0	0	7	3	35*	14*
O=C(Nc1ccc(Br)c(C(F)(F)F)c1)c1ccccc1	-70	35*	3	13*	0	0	2	1	25*	15*
CCOC(=O)c1cccc(NC(=O)CSc2nncn2-c2ccccn2)c1	-25	0	-11	-1	-5	0	/	/	/	/
Cc1cc(F)ccc1C(O)c1ncc(-c2cccc(OCc3ccccc3)c2)[nH]1 (stereo not drawn)	-8	29*	/	9.7*	/	0	12	4	39*	20*
Cc1cc(=O)oc2c3c(cc(OCC(=O)NCc4ccccc4)c12)OC(C)(C)CC3	-51	i	8	-340	-1	-14	/	/	/	/
COc1ccc(OC)c(NC(=S)NCCC(c2ccccc2)c2ccccc2)c1	14	21*	1	8.7*	3	0	7	2	23*	22*
COc1cc(/C=N/NC(=O)COc2ccc(Cl)cc2)ccc1OS(=O)(=O)c1ccc(C)cc1	1	27*	-2	11*	-1	-1	15	4	51*	34*
CCN(CC)C(=O)CC[C@H]1CC[C@]2(CCCN(Cc3cccc4ccccc34)C2)O1	/	4	/	0	/	0	/	/	/	/
SMILES	NR2E3 ag-1	ADAM10 inh	GASC-1 inh	ADAM17 inh	NR2E3 ag-2	KLK7 zymogen act	ADAM10 confirm	ADAM17 counter	ADAM10 ctr	ADAM17 confirm
Cc1ccc(C)c(N2CCN(S(=O)(=O)c3ccc4c(c3)NC(=O)CS4)CC2)c1	19	20*	-4	12*	-1	0	8	2	34*	18*
N#Cc1cc2ccccc2nc1SCC(=O)Nc1ccc(S(=O)(=O)N2CCCC2)cc1	-15	29*	-14	12*	2	-57	6	4	-6	2
CC(=O)c1cccc(-c2ccnc3c2CC(C(=O)NCc2ccco2)O3)c1 (stereo not drawn)	-5	-4	/	-2	/	0	/	/	/	/
CCCCCC(=O)N1C[C@H](n2cc(-c3ccc(F)cc3)nn2)[C@@H](O)C[C@@H]1c1ccc(Cl)cc1	-23	31*	/	13*	/	1	7	2	26*	13*
CN(c1ccc(OCC(=O)OCC(=O)Nc2ccc(Br)cc2)cc1)S(=O)(=O)c1cccs1	-6	20*	-1	12*	1	-1	7	2	31*	16*
C[C@H](CO)N1C[C@H](C)[C@@H](CN(C)S(=O)(=O)c2ccc(F)cc2)Oc2ccc(NS(=O)(=O)c3ccccc3)cc2C1=O	-8	-9	-3	-2	/	0	/	/	/	/
